{"data": "Measured values from different studies", "target": "Ephrin type-A receptor 7 (EPHA7, Homo sapiens, UniProt Q15375)", "note": "Compare with care: the assays were run in different laboratories."}
{"Compound": "O=c1[nH]c2ccccc2n1C1CCN(Cc2ccc(-c3[nH]c4cc5ncnc5cc4nc3-c3ccccc3)cc2)CC1", "test": "cell-free assay", "setting": "0.5 µM", "quantity": "remaining signal", "value": "109%"}
{"Compound": "Nc1ncc(-c2nc(N3CCOCC3)nc(N3CCOCC3)n2)c(C(F)F)n1", "test": "cell-free assay, competition with immobilised ligand", "setting": "10 µM", "quantity": "remaining binding", "value": "86%"}
{"Compound": "CC(C)(C)c1cc(C=C(C#N)C#N)cc(Br)c1O", "test": "enzyme activity, inhibitor", "setting": "0.5 µM", "quantity": "remaining activity", "value": "107%"}
{"Compound": "COc1ncccc1-c1cnn2ccc(N3CCN(C(=O)OC(C)C)CC3)nc12", "test": "binding, competition with immobilised ligand", "setting": "1 µM", "quantity": "remaining binding", "value": "100%"}
{"Compound": "N#CC1(c2ccccn2)CCN(Cc2cc(C(=O)O)c(=O)n3ccccc23)CC1", "test": "cell-free assay, competition with immobilised ligand", "setting": "1 µM", "quantity": "remaining binding", "value": "100%"}
{"Compound": "Cn1cc(-c2cc(F)cc(N3CCn4c(cc5c4CCCC5)C3=O)c2CO)cc(Nc2ccc(N3CCN(C4COC4)CC3)cn2)c1=O", "test": "enzyme activity, inhibitor", "setting": "0.1 µM", "quantity": "inhibition", "value": "13%"}
{"Compound": "Cc1nn(C)cc1-c1nc2c(N3CCN(Cc4ccc(Cl)cc4)CC3)c(Cl)cnc2[nH]1", "test": "binding, competition with immobilised ligand", "setting": "1 µM", "quantity": "remaining binding", "value": "100%"}
{"Compound": "Cn1cc(-c2cccc(N3CCc4c(sc5c4CC(C)(C)C5)C3=O)c2CO)cc(Nc2ccncn2)c1=O", "test": "enzyme activity, inhibitor", "setting": "1 µM", "quantity": "inhibition", "value": "83%"}
{"Compound": "COc1cc(Nc2ncc(F)c(Nc3ccc4c(n3)NC(=O)C(C)(C)O4)n2)cc(OC)c1OC", "test": "binding, competition with immobilised ligand", "setting": "10 µM", "quantity": "inhibition", "value": "100%"}
{"Compound": "Cn1cncc1[C@@](O)(COc1ccc(C#N)cc1-c1ccc(OC(F)(F)F)cc1)c1ccc(C#N)cc1", "test": "cell-free assay, competition with immobilised ligand", "setting": "1 µM", "quantity": "remaining binding", "value": "100%"}
